# PAFAH2 FP inh – PAFAH2 enzyme inhibitors, primary screen, biochemical, fluorescence polarization, human; Platelet-activating factor acetylhydrolase 2, cytoplasmic (Homo sapiens), Q99487; recombinant PAFAH2, FP-rhodamine activity probe; inhibition, % at 3.39 µM; actives 0.99% (n = 340,000); AID 492956, 2010;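 active means inhibition above the mean over all tested compounds plus 3 SD, cut at about 30% in these data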;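 further: inhibitors block probe labeling of enzyme so polarization drops; 0% = enzyme with DMSO and 100% = wells lacking PAFAH2 protein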
# pPAFAH inh – pPAFAH enzyme inhibitors, primary screen, biochemical, fluorescence polarization, human; inhibition, % at 3.39 µM; AID 463082, 2010; recombinant pPAFAH, FP-rhodamine probe fluorescence polarization; Platelet-activating factor acetylhydrolase (Homo sapiens), Q13093; actives 1.5% (n = 330,000);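 active means inhibition above the mean inhibition across the screen plus 3 SD, cut at about 25% in these data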;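 further: inhibitors block binding of the rhodamine activity-based probe so polarization drops; 0% = enzyme with DMSO and 100% = wells lacking pPAFAH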
# ARFGAP1 inh – inhibitors of rat ARFGAP1 GAP activity, primary screen, biochemical, fluorescence polarization, GDP tracer; ADP-ribosylation factor GTPase-activating protein 1 (Rattus norvegicus), Q62848; Arfgap1-stimulated ARF1 GTP hydrolysis, GDP FP detection; inhibition, % at 16.5 µM; actives 0.26% (n = 360,000); AID 651572, 2012;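 active means inhibition above a per-plate limit, mean inhibition of low control wells plus 3 SD, cut at about 25% in these data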;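 further: 0% = DMSO wells with enzyme and 100% = wells lacking Arfgap1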
# Target sequence (Q62848 1-136 limits assumed): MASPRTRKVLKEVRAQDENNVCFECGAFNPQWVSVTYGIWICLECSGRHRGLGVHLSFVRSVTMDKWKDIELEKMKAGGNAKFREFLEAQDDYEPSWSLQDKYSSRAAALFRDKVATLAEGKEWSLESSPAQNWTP
#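 Material: rat Arfgap1 catalytic domain, aa 1-136; also added: human ARF1(Δ1-17)-GTP substrate; compound dosing: one concentration, 16.5 µM, DMSO 1.26%; incubation: GTP hydrolysis reaction 2 h at 25 °C; measured by: Tracer-displacement fluorescence polarization with EDTA stop, 620/688 nm; evaluation: % inhibition from polarization; repeats: one replicate per compound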
# PAFAH1B3 inh – PAFAH1B3 enzyme inhibitors, primary screen, biochemical, fluorescence polarization, human; actives 0.28% (n = 340,000); inhibition, % at 3.39 µM; recombinant PAFAH1B3, FP-rhodamine probe; Platelet-activating factor acetylhydrolase IB subunit alpha1 (Homo sapiens), Q15102;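 active means inhibition above the screen-wide average of all tested compounds plus 3 SD, cut at about 25% in these data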;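 further: 0% = enzyme with DMSO only and 100% = wells lacking PAFAH1B3 protein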
# Target sequence (Q15102 whole entry, looked up): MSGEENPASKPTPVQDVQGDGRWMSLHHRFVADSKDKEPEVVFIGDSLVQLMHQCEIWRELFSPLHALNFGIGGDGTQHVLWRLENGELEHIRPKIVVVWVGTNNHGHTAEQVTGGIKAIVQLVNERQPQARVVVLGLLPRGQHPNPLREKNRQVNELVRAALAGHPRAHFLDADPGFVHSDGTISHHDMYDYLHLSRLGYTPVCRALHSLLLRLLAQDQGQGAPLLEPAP
# ASAP1 GAP inh – inhibitors of human ASAP1 ArfGAP activity, primary screen, biochemical, fluorescence polarization. Arf-GAP with SH3 domain, ANK repeat and PH domain-containing protein 1 (Homo sapiens), …. ASAP1-stimulated ARF1 GTP hydrolysis, GDP FP detection. inhibition, % at 16.5 µM. actives 0.19% (n = 360,000); in the data active means inhibition above about 25%;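 further: 0% = vehicle with enzyme and substrate and 100% = no enzyme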
# PAFAH1B2 FP inh – PAFAH1B2 enzyme inhibitors, primary screen, biochemical, fluorescence polarization, human; recombinant PAFAH1B2, FP-rhodamine activity probe; inhibition, % at 3.39 µM; actives 1.2% (n = 340,000); AID 492953, 2010;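 active means inhibition above the mean of all tested compounds plus 3 SD, cut at about 24% in these data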;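 further: 0% = enzyme with DMSO and 100% = wells lacking PAFAH1B2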
# * marks the source's active call; other numbers are inactive results; · = no result given. Hits are enriched below; roughly 2.7% of the tested compounds scored in any of these assays.
SMILES,PAFAH2 FP inh,pPAFAH inh,ARFGAP1 inh,PAFAH1B3 inh,ASAP1 GAP inh,PAFAH1B2 FP inh
C#CCn1c(=NC(=O)c2ccc(Br)s2)sc2cccc(OC)c21,-9,-2,-5,-9,-11,-4
COC(=O)CCC(=O)OC1(C)C(=O)C2=CN(Cc3ccco3)C(c3ccc(OC)cc3)=CC2=C(Br)C1=O (stereo not given),·,25*,·,·,·,·
CCc1cc(C(=O)N2CCN(c3ncccn3)CC2)sc1C,7,0,9,0,3,-3
Cc1ccc(NC(=O)c2ccc(OCc3c(C)noc3C)cc2)cc1C,0,-2,-9,6,14,4
COc1ccc(Cn2c(O)c(C=Nc3ccc(OC)cc3)c3ccccc3c2=O)cc1,1,-1,9,2,-12,-2
CC1=C(Nc2ccc(C(=O)O)cc2)C(=O)c2ccccc2C1=O,1,2,-4,13,-1,6
Brc1ccc(-c2noc(CCc3ccccc3)n2)o1,-6,0,13,10,-4,28*
COc1ccccc1N(CC(=O)NCCSCc1ccc(C)cc1)S(=O)(=O)c1ccccc1,1,2,4,1,3,27*
COC(=O)[C@]12C[C@H](CC(=O)N3CCSCC3)C(=O)N(Cc3ccccc3)C1=C[C@H](C(C)C)O[C@@H]2C1CC1,·,·,0,·,-8,·
O=C(c1cccc(NC2=NC3CS(=O)(=O)CC3S2)c1)N1CCN(c2cccc(Cl)c2)CC1 (stereo not given),-8,2,6,-5,8,4
O=[N+]([O-])c1ccc(O)c(/C=N/Nc2nc3ccccc3[nH]2)c1,-1,12,-3,16,3,35*
C[C@@H]1CN(c2ccc(N3CCNC[C@@H]3C)cc2C#N)CCN1Cc1ccccc1,·,·,5,·,-6,·
Cc1cc(-c2nnc(SCC(=O)Nc3nc(-c4ccccc4)cs3)o2)no1,-10,30*,8,0,11,-3
Cc1ccc(S(=O)(=O)N(C)C)cc1NC(=O)COC(=O)c1sc2cc(Cl)ccc2c1Cl,-19,32*,7,-12,-7,-5
O=C(N/N=C/c1ccc(O)cc1)c1cc(-c2ccc3c(c2)OCO3)n[nH]1,0,1,26*,-6,25,0
Cc1ccc(CNc2ncnc3ccc(-c4ccc(CO)o4)cc23)o1,·,·,0,·,-11,·
CN(CC(=O)NCC(=O)Nc1ccc(F)cc1)CC(=O)Nc1ccc(Cl)c(C(F)(F)F)c1,0,·,-4,0,7,28*
ONC(=Nc1ccc(Cl)cc1)c1ccccc1,2,-1,-9,2,-5,36*
O=C(NCC1CCCO1)c1cccc(S(=O)(=O)Nc2ccc(F)cc2)c1 (stereo not given),1,25*,-9,9,-5,7
CC1CCN(C(=O)C2CCCN2S(=O)(=O)c2ccc(Cl)cc2)CC1 (stereo not given),-4,0,13,1,7,1
CC(C)C1=CC2C3C(=O)N(c4ccccc4)C(=O)C3C1C(=O)C2(C)O (stereo not given),·,·,-12,·,-12,·
Cc1ccc(NC(=S)NNC(=O)c2cccc([N+](=O)[O-])c2)cc1Cl,19,21,18,2,-3,25*

# High-throughput results (PubChem BioAssay)
